SMILES strings stand for the structures. Values after ≈ are worked out from the molar mass of the structure shown. Active and inactive are the calls of the source. No cut-off for these calls is given here.

One experiment deals with Mycobacterium kansasii. The experiment is described as follows: Antimycobacterial activity against Mycobacterium kansasii CNCTC My 235/80 after 14 days. Format: functional. As to conditions: CNCTC My 235/80, 336 h. Put shortly: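 Microdilution in Šula's semisynthetic medium; compounds in DMSO at 32–0.03 µM. Inoculum from 1.0 McFarland suspension diluted 10-4. […] Isoniazid and rifampicin as reference drugs.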

In experiment [1] the test system is Mycobacterium avium. The experiment is described as follows: Antimycobacterial activity against Mycobacterium avium CNCTC My 330/88 after 14 days. The experiment is classed as functional. Conditions: CNCTC My 330/88, 336 h. Put shortly: (§1)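 M. avium was tested by microdilution in Šula's semisynthetic medium, with compounds dissolved in DMSO and serially diluted from 1000 down to 1. Inoculum was a 1.0 McFarland suspension diluted 10-5. Plates were incubated at 37 °C and read at 14 and 21 days. […] Isoniazid and rifampicin served as standards.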

Another experiment relates to Aspergillus flavus. The experiment is described as follows: Antifungal activity against Aspergillus flavus CCM 8363 at highest concentration measured after 24 to 48 hrs by alamar blue dye based broth microdilution assay. Format: functional, organism-based. (In general: Alamar Blue is a resazurin reagent that responds to reducing activity.)
Experiment [2] concerns the target T1, Decaprenylphosphoryl-beta-D-ribose oxidase (Mycobacterium tuberculosis (strain ATCC 25618 / H37Rv)) (UniProt P9WJF1).
T1 sequence (whole entry): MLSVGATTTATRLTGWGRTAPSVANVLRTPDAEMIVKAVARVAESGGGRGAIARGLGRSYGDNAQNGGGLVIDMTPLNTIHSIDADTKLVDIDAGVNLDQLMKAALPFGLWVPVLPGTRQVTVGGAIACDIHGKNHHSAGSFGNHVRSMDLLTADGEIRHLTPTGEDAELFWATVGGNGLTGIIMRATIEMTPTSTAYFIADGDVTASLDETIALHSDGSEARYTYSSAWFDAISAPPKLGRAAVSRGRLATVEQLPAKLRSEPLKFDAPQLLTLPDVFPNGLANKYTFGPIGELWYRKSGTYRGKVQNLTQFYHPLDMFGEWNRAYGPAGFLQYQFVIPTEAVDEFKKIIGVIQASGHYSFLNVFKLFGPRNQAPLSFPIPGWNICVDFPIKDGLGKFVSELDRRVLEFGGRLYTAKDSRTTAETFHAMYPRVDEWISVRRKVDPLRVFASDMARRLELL
Briefly: Inhibition of DprE1 in Mycobacterium tuberculosis H37Rv assessed as accumulation of trehalose dimycolates at 10 times MIC measured after 24 hrs in presence of [14C]-acetate by TLC-based autoradiography. Summed up:
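M. tuberculosis H37Rv cultures were exposed to compound at final 10× or 100× MIC, or to DMSO, together with [14C]-acetate at 1 µCi/ml final. After 24 h, lipids were extracted in CHCl3/CH3OH (2:1) for 2 h at 65 °C and given two Folch washes. Extracts were run on TLC in CHCl3/CH3OH/H2O (20:4:0.5), then autoradiographed for 7 days at -80 °C.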

Experiment [3] deals with Mycobacterium avium. The experiment is described as follows: Antimycobacterial activity against Mycobacterium avium CNCTC My 330/88 after 21 days. The experiment is classed as functional. Conditions: CNCTC My 330/88, 504 h. Put shortly: as §1
The next experiment relates to Klebsiella pneumoniae. Briefly: Antibacterial activity against Klebsiella pneumoniae at highest concentration measured after 24 to 48 hrs by alamar blue dye based broth microdilution assay. Format: functional, organism-based.
The test system of the next experiment is Pichia kudriavzevii. Briefly: Antifungal activity against Candida krusei ATCC 6258 CCM8271 at highest concentration measured after 24 to 48 hrs by alamar blue dye based broth microdilution assay. Format: functional, organism-based.
The test system of experiment [4] is Trichophyton interdigitale. The experiment is described as follows: Antifungal activity against Trichophyton interdigitale ATCC 9533 CCM 8377 at highest concentration measured after 72 to 120 hrs by alamar blue dye based broth microdilution assay. The experiment is classed as functional.
For another experiment, the system named is Candida tropicalis. Briefly: Antifungal activity against Candida tropicalis ATCC 750 CCM 8264 at highest concentration measured after 24 to 48 hrs by alamar blue dye based broth microdilution assay. The experiment is classed as functional, organism-based.
The test system of another experiment is Aspergillus fumigatus. Briefly: Antifungal activity against Aspergillus fumigatus ATCC 204305 at highest concentration measured after 24 to 48 hrs by alamar blue dye based broth microdilution assay. Format: functional, organism-based.
A further experiment deals with Candida parapsilosis. The experiment is described as follows: Antifungal activity against Candida parapsilosis ATCC 22019 CCM 8260 at highest concentration measured after 24 to 48 hrs by alamar blue dye based broth microdilution assay. The experiment is classed as functional, organism-based.
Experiment [5] deals with Mycobacterium tuberculosis. Briefly: Antimycobacterial activity against Mycobacterium tuberculosis H37Rv CNCTC My 331/88 after 21 days. Format: functional. As to conditions: H37Rv CNCTC My 331/88, 504 h. Summed up:
(§2)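 M. tuberculosis strains (H37Rv and clinical MDR/XDR isolates) tested by microdilution in Šula's semisynthetic medium. Compounds were dissolved in DMSO and tested at 32 to 0.03 µM in twofold steps. Inoculum was a 1.0 McFarland suspension diluted 10-3. Plates were incubated at 37 °C and read at 14 and 21 days.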

For experiment [6], the target named is T2, Decaprenylphosphoryl-beta-D-ribose oxidase (Mycobacterium smegmatis (strain ATCC 700084 / mc(2)155)) (UniProt A0R607).
T2 sequence (whole entry): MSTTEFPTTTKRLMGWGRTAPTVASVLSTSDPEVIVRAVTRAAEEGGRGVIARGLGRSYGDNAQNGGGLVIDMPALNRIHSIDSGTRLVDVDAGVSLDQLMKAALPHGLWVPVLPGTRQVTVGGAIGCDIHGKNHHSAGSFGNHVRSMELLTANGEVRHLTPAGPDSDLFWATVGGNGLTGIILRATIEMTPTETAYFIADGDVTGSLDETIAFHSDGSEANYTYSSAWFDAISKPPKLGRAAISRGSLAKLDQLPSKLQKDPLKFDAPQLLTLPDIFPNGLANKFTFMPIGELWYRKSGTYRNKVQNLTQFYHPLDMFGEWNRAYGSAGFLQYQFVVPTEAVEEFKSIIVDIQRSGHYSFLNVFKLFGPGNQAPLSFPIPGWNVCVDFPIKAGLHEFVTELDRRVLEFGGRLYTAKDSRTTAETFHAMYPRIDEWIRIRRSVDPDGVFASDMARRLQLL
Briefly: Inhibition of DprE1 in Mycolicibacterium smegmatis MC2 155 lysate assessed as reduction in epimerization of P[14C]RPP to DP[14C]A at 700 uM measured after 1.5 hrs in presence of NADH by TLC-based autoradiography. Format: subcellular. Summed up:
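Cell-free DPA synthesis used a membrane/cell-envelope fraction (430 µg), spun at 100 000 × g, from sonicated M. smegmatis mc2155. The fraction was incubated 1.5 h with 15,000 dpm P[14C]RPP and NADH. BTZ was used at 70 µM and test compounds at 700 µM final, both added from DMSO stocks. Lipids were extracted, 25% was resolved by TLC, and autoradiography ran 8 days at -80 °C.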

A further experiment concerns Serratia marcescens. Briefly: Antibacterial activity against Serratia marcescens at highest concentration measured after 24 to 48 hrs by alamar blue dye based broth microdilution assay. Format: functional, organism-based.
In experiment [7] the test system is Mycobacterium tuberculosis. The experiment is described as follows: Antimycobacterial activity against Mycobacterium tuberculosis H37Rv CNCTC My 331/88 after 14 days. The experiment is classed as functional. Conditions: H37Rv CNCTC My 331/88, 336 h. Put shortly:
as §2

A further experiment relates to Pseudomonas aeruginosa. Briefly: Antibacterial activity against Pseudomonas aeruginosa ATCC 27853 CCM 3955 at highest concentration measured after 24 to 48 hrs by alamar blue dye based broth microdilution assay. The experiment is classed as functional, organism-based.
Experiment [8] relates to Mycobacterium tuberculosis. The experiment is described as follows: Antimycobacterial activity against XDR Mycobacterium tuberculosis Praha 131 after 21 days. Format: functional. As to conditions: Praha 131, 504 h. Summed up: as §2

`CCCCCCn1c(SCc2cc([N+](=O)[O-])cc([N+](=O)[O-])c2)nnc1-c1ccccc1`: the MIC99 (as a rule, an inhibitory concentration at the 99% level, which refers to growth in some studies and to a panel of isolates in others) against Mycobacterium kansasii was 1 µM (≈ 0.442 µg/mL); in the experiment with Mycobacterium avium [1], 250 µM (≈ 110 µg/mL); against Mycobacterium avium [3], 250 µM (≈ 110 µg/mL); in experiment [5], 2 µM (≈ 0.883 µg/mL); in experiment [7] it was 1 µM (≈ 0.442 µg/mL); in [8], 4 µM (≈ 1.77 µg/mL). Moreover, the result (in the experiment on Aspergillus flavus; in the experiment on Klebsiella pneumoniae; in the experiment on Pichia kudriavzevii; in [4]; in the experiment on Candida tropicalis; in the experiment on Aspergillus fumigatus) was inactive. Also, the result in the experiment on Candida parapsilosis, in the experiment with Serratia marcescens and with Pseudomonas aeruginosa was inactive. For the same molecule, in experiment [2], the inhibition result is “inactive”. In experiment [6], the “DprE1 inhibition (active/not active)” value was “inactive”.

Turning to `O=[N+]([O-])c1cc(-c2nnc(SCc3ccccc3)n2Cc2ccccc2)cc([N+](=O)[O-])c1`, the MIC99 is 0.03 µM (≈ 0.0134 µg/mL) in the experiment on Mycobacterium kansasii; 125 µM (≈ 55.9 µg/mL) in the experiment with Mycobacterium avium [1]; 125 µM (≈ 55.9 µg/mL) against Mycobacterium avium [3]; 0.03 µM (≈ 0.0134 µg/mL) in experiment [5]; 0.03 µM (≈ 0.0134 µg/mL) in experiment [7]; 0.03 µM (≈ 0.0134 µg/mL) in experiment [8]. In addition, the result (in the experiment on Aspergillus flavus; in the experiment with Klebsiella pneumoniae; in the experiment with Pichia kudriavzevii; in experiment [4]; with Candida tropicalis; in the experiment on Aspergillus fumigatus) was inactive. Moreover, the result with Candida parapsilosis, with Serratia marcescens and with Pseudomonas aeruginosa was inactive. Moreover, the inhibition result in experiment [2] was “inactive”. In addition, the “DprE1 inhibition (active/not active)” value in experiment [6] was “Active”.

Regarding `COc1ccc(CSc2nnc(-c3cc([N+](=O)[O-])cc(C(F)(F)F)c3)n2Cc2ccccc2)cc1`, the MIC99 was determined as 0.5 µM (≈ 0.25 µg/mL) against Mycobacterium kansasii; 250 µM (≈ 125 µg/mL) with Mycobacterium avium [1]; 250 µM (≈ 125 µg/mL) against Mycobacterium avium [3]; 0.5 µM (≈ 0.25 µg/mL) in [5]; 0.5 µM (≈ 0.25 µg/mL) in experiment [7]; 1 µM (≈ 0.501 µg/mL) in [8]. The outcome (in the experiment on Aspergillus flavus; in the experiment on Klebsiella pneumoniae; in the experiment with Pichia kudriavzevii; in experiment [4]; with Candida tropicalis; in the experiment with Aspergillus fumigatus) was inactive. The outcome in the experiment with Candida parapsilosis, in the experiment on Serratia marcescens and in the experiment on Pseudomonas aeruginosa was inactive. In addition, the inhibition entry in [2] is “Active”. For the same molecule, in experiment [6], the “DprE1 inhibition (active/not active)” value was “Active”.

As to `O=[N+]([O-])c1cc(-c2nnc(SCc3ccccc3)n2Cc2ccccc2)cc(C(F)(F)F)c1`, the MIC99 was found to be 0.03 µM (≈ 0.0141 µg/mL) against Mycobacterium kansasii; 250 µM (≈ 118 µg/mL) with Mycobacterium avium [1]; 250 µM (≈ 118 µg/mL) with Mycobacterium avium [3]; 0.03 µM (≈ 0.0141 µg/mL) in [5]; 0.03 µM (≈ 0.0141 µg/mL) in experiment [7]; 0.06 µM (≈ 0.0282 µg/mL) in experiment [8]. For the same molecule, the result (in the experiment with Aspergillus flavus; with Klebsiella pneumoniae; with Pichia kudriavzevii; in experiment [4]; in the experiment on Candida tropicalis; with Aspergillus fumigatus) was inactive. Further, the result with Candida parapsilosis, with Serratia marcescens and in the experiment on Pseudomonas aeruginosa was inactive. Also, the inhibition result in experiment [2] is “Active”. Also, in experiment [6], the “DprE1 inhibition (active/not active)” value was “Active”.

As to `COc1ccc(CSc2nnc(-c3cc([N+](=O)[O-])cc([N+](=O)[O-])c3)n2Cc2ccccc2)cc1`, the MIC99 worked out at 0.03 µM (≈ 0.0143 µg/mL) in the experiment with Mycobacterium kansasii; 62 µM (≈ 29.6 µg/mL) against Mycobacterium avium [1]; 62 µM (≈ 29.6 µg/mL) against Mycobacterium avium [3]; 0.03 µM (≈ 0.0143 µg/mL) in experiment [5]; 0.03 µM (≈ 0.0143 µg/mL) in experiment [7]; 0.03 µM (≈ 0.0143 µg/mL) in experiment [8]. Moreover, the result (in the experiment on Aspergillus flavus; with Klebsiella pneumoniae; in the experiment on Pichia kudriavzevii; in experiment [4]; with Candida tropicalis; in the experiment on Aspergillus fumigatus) was inactive. Further, the outcome with Candida parapsilosis, in the experiment with Serratia marcescens and with Pseudomonas aeruginosa was inactive. For the same molecule, in [2], the inhibition entry is “inactive”. In addition, the “DprE1 inhibition (active/not active)” value in experiment [6] was “Active”.

For the molecule `COc1ccc(Cn2c(SCc3cc([N+](=O)[O-])cc([N+](=O)[O-])c3)nnc2-c2ccccc2)cc1`, the MIC99 was determined as 2 µM (≈ 0.955 µg/mL) with Mycobacterium kansasii; 250 µM (≈ 119 µg/mL) against Mycobacterium avium [1]; 250 µM (≈ 119 µg/mL) in the experiment with Mycobacterium avium [3]; 2 µM (≈ 0.955 µg/mL) in experiment [5]; 1 µM (≈ 0.478 µg/mL) in experiment [7]; 4 µM (≈ 1.91 µg/mL) in [8]. Besides, the result (with Aspergillus flavus; in the experiment on Klebsiella pneumoniae; with Pichia kudriavzevii; in experiment [4]; in the experiment with Candida tropicalis; in the experiment with Aspergillus fumigatus) was inactive. The result in the experiment with Candida parapsilosis, in the experiment with Serratia marcescens and in the experiment with Pseudomonas aeruginosa was inactive. Also, the inhibition result in experiment [2] was “inactive”. For the same molecule, the “DprE1 inhibition (active/not active)” value in experiment [6] is “inactive”.
